Active and inactive are the calls of the source. No cut-off for these calls is given here.

Experiment [1] concerns the target Glyceraldehyde-3-phosphate dehydrogenase (Homo sapiens) (UniProt P04406). The experiment is described as follows: Inhibition of human GAPDH assessed as ratio of kinact to Ki by Kitz-Wilson double-reciprocal plot at pH 7.4.
In experiment [2] the target is Glyceraldehyde-3-phosphate dehydrogenase (Plasmodium falciparum) (UniProt Q8T6B1). Description: Inhibition of recombinant Plasmodium falciparum GAPDH expressed in Escherichia coli by time course assay. Summed up: (§1)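 Pf GAPDH incubated with inhibitor, aliquots withdrawn over time for activity assay; control enzyme kept without inhibitor under the same conditions. Activity normalized to the inhibitor-free value. Time courses fitted to a sum of two exponential decays. kobs obtained by fitting residual activity versus incubation time to a mechanism-based inhibition equation (kinact, Ki). Duplicates.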

Experiment [3] has the same target. The experiment is described as follows: Inhibition of recombinant Plasmodium falciparum GAPDH expressed in Escherichia coli at 50 to 200 uM by time course assay. To be noted: TDE = time-dependent effect. The method, boiled down:
as §1

For experiment [4] the target is unchanged. The experiment is described as follows: Inhibition of recombinant Plasmodium falciparum GAPDH expressed in Escherichia coli assessed as ratio of kinact to Ki by Kitz-Wilson double-reciprocal plot. The method, boiled down: as §1
Experiment [5] shares this target. Description: Inhibition of undigested recombinant Plasmodium falciparum GAPDH at 200 uM measured after overnight incubation by mass spectroscopy. Summed up: (§2)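 Pf GAPDH incubated overnight with inhibitor at 200 μM. MALDI-TOF on undigested protein (double-layer CHCA matrix) or on tryptic digests (thin-layer CHCA), with MS/MS. Cys alkylation checked by 1 h treatment of 20 μM enzyme with 10-fold excess iodoacetamide before analysis.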

Experiment [6] shares this target. Description: Inhibition of unmodified recombinant Plasmodium falciparum GAPDH at 200 uM measured after overnight incubation by mass spectroscopy in presence of trypsin. Summed up:
as §2

Experiment [7] shares this target. The experiment is described as follows: Irreversible inhibition of recombinant Plasmodium falciparum GAPDH expressed in Escherichia coli by time course assay. Summed up: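 Pf GAPDH was incubated with inhibitor at 50–300 μM, and enzyme activity was assayed over the incubation time. Activity was normalized to the same enzyme kept under identical conditions without inhibitor. Residual-activity time courses were fitted to a sum of two exponential decays. kobs was obtained by fitting the mechanism-based inhibition equation, giving kinact and Ki. Experiments were done in duplicate.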

Experiment [8] shares this target. Description: Inhibition of recombinant Plasmodium falciparum GAPDH expressed in Escherichia coli at 50 to 300 uM by time course assay. The method, boiled down: as §1
For experiment [9] the target is unchanged. Description: Inhibition of recombinant Plasmodium falciparum GAPDH expressed in Escherichia coli by UV-vis spectroscopy. Summed up:
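Enzyme at 400 μM incubated with inhibitor. Absorption spectra recorded until reaction completion to follow loss of the Racker band.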

Glyceraldehyde-3-phosphate dehydrogenase (Plasmodium falciparum), sequence (Q8T6B1 as listed by the source): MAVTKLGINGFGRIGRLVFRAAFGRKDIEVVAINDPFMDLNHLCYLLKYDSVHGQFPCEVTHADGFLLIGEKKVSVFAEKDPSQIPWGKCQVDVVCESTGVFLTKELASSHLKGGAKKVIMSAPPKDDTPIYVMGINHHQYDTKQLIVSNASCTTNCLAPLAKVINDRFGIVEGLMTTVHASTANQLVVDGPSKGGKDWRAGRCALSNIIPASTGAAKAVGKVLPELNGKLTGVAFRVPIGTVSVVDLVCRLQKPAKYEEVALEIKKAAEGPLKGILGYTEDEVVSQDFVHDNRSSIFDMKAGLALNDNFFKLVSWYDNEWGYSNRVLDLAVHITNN
Glyceraldehyde-3-phosphate dehydrogenase (Homo sapiens), sequence (P04406 2-335 limits assumed): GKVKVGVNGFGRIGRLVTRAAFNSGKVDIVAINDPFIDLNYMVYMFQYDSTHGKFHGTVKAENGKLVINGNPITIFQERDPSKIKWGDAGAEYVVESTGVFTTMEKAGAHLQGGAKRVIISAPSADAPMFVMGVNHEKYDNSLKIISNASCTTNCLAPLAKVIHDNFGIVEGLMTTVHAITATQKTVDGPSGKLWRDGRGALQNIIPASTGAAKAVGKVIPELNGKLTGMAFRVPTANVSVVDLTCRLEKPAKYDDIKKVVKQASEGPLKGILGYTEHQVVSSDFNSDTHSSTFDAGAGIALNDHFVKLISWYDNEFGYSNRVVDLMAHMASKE

With `C=CC=O`, the Ratio in [1] is 297 M⁻¹ s⁻¹.

For the compound `COC(=O)[C@@H](N)[C@@H]1CC(Br)=NO1`, the figures for the inhibition entry in [2] and in experiment [3] were “Dose-dependent effect” and “tde”, respectively. Further, the Ratio in [4] stood at 10.7 M⁻¹ s⁻¹. Moreover, the inhibition entry in [5] and in experiment [6] was “Active” throughout.

As for `ClC1=NOC(c2ccccc2)C1` (racemic), the inhibition result in experiment [2] was “Dose-dependent effect”; in experiment [3], “tde”. Also, the inhibition entry in experiment [7] was “Active”.

For the compound `CC(C)(C)OC(=O)NCC1CC(Br)=NO1` (racemic), the inhibition result in [2] is “Dose-dependent effect”. Further, the inhibition entry in experiment [8] and in experiment [5] was “Active” in each case. Moreover, the Ratio in experiment [4] was 2.9 M⁻¹ s⁻¹.

With `N[C@H](C(=O)O)[C@@H]1CC(Br)=NO1`, the inhibition entry in experiment [2] is “Dose-dependent effect”; in [3], “tde”. Moreover, the inhibition result in experiment [7] is “Active”. In addition, in experiment [4], the Ratio was 0.7 M⁻¹ s⁻¹.

Turning to `O=C(N[C@H](C(=O)O)[C@@H]1CC(Br)=NO1)OCc1ccccc1`, the inhibition result in [2] is “Dose-dependent effect”; in experiment [3] it was “tde”. Besides, the Ratio in experiment [4] was determined as 2.6 M⁻¹ s⁻¹. Besides, the inhibition result in experiment [6] was “Active”.

In the case of `CC(C)(C)OC(=O)N1CC2ON=C(Br)C2C1` (racemic), the figures for the inhibition result in experiment [2] and in [3] were “Dose-dependent effect” and “tde”, respectively. Besides, the Ratio in experiment [4] amounted to 4.8 M⁻¹ s⁻¹.

Turning to `BrC1=NOC(c2ccncc2)C1` (racemic), the inhibition entry is “Dose-dependent effect” in experiment [2] and “tde” in [3]. Also, in experiment [4], the Ratio stood at 0.47 M⁻¹ s⁻¹.

For `N[C@H](C(=O)O)[C@@H]1CC(Cl)=NO1`, the figures for the inhibition result in experiment [2] and in experiment [3] were “Dose-dependent effect” and “tde”, respectively. Besides, the inhibition result in [7] was “Active”.

In the case of `C=CC(N)=O`, the Ratio in experiment [1] was 0.053 M⁻¹ s⁻¹.

`Oc1ccc(C2CC(Br)=NO2)cc1` (racemic): the inhibition result in experiment [2] was “Dose-dependent effect”; in [3], “tde”. Besides, the Ratio in [4] came to 3.1 M⁻¹ s⁻¹.

For the compound `BrC1=NOC(c2ccccc2)C1` (racemic), the inhibition entry was “Dose-dependent effect” in [2] and “tde” in [3]. Moreover, the inhibition result in experiment [7] and in [9] was “Active” throughout. In addition, the Ratio in experiment [4] came out at 10.3 M⁻¹ s⁻¹.

With `N[C@H](C(=O)OCc1ccccc1)[C@@H]1CC(Br)=NO1`, the values for the inhibition result in experiment [2] and in experiment [3] were “Dose-dependent effect” and “tde”, respectively. Besides, the Ratio in experiment [4] was 6.6 M⁻¹ s⁻¹. Further, in [5], the inhibition result is “Active”.

Regarding `O=C(O)CC1CC(Br)=NO1` (racemic), the results for the inhibition entry in [2] and in [3] were “Dose-dependent effect” and “tde”, respectively. For the same compound, the Ratio in experiment [4] was 0.7 M⁻¹ s⁻¹.

For the origin of these results see ChEMBL document CHEMBL3352381, “Discovery of covalent inhibitors of glyceraldehyde-3-phosphate dehydrogenase, a target for the treatment of malaria” (J Med Chem, 2014).
